# Measured values reported in PubChem BioAssay AID1943 (The Scripps Research Institute Molecular Screening Center, 2009).
# About 500 (31%) of roughly 1,600 compounds were called active.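 The calls were made as follows: active = inhibition above the mean of all tested compounds plus 3 SD, cutoff set per campaign (cut at about 36% in these data); inactive = the rest.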 The full list was thinned out, with actives kept by preference.
# System: Hepatitis C virus NS3 helicase
# Assay: HCV NS3 helicase inhibitors, retest, confirmation, biochemical, Cy5 molecular beacon fluorescence, triplicate (AID 1943)
# Details: NS3 helicase DNA unwinding, at 10.9 µM, active compounds read high
# Summary of the method: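 Test system: HCV NS3 helicase fragment enzyme | Medium: MOPS buffer pH 6.5 with MgCl2, DTT, Tween20 and BSA | Also added: Annealed DNA duplex bearing Cy5/quencher molecular beacon strand, ATP as starter | Schedule: 0 and 60 min reads at 25 °C | Detection: Cy5 fluorescence quenching by beacon hairpin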
row,Structure (SMILES),inhibition
1,O=C1CC(=O)N(Cc2ccccc2)C(=O)N1CCCCCCN1C(=O)CC(=O)N(Cc2ccccc2)C1=O,55.3% (active)
2,COc1ccc(N2C(=O)/C(=C/c3ccco3)C(=O)NC2=S)cc1,82% (active)
3,CC(C)n1c(=O)c(C=Nc2ccc(Br)cc2)c(O)n(Cc2ccco2)c1=O,1.92% (inactive)
